Source: ChEMBL document CHEMBL4825692, “Benzofuranyl-2-imidazoles as imidazoline I2 receptor ligands for Alzheimer's disease” (Eur J Med Chem, 2021)
Active and inactive are the calls of the source. The rule behind the calls is not given here.

Experiments:
[1] = Displacement of [3H]clonidine from imidazoline I1 receptor low affinity site in rat hypothalamic membranes measured after 30 mins by liquid scintillation counting spectrometry; format: cell membranes, Hypothalamus, Membrane
[2] = Displacement of [3H]clonidine from imidazoline I1 receptor low affinity site in human hypothalamic membranes measured after 30 mins by liquid scintillation counting spectrometry; format: cell membranes, Hypothalamus, Membrane
Homo sapiens = species on record: Homo sapiens; assay: Selectivity index, ratio of pKi for displacement of [3H]2-BFI from imidazoline I2 receptor in post-mortem human brain frontal cortex membrane to pKi for displacement of [3H]-RX821002 from adrenergic alpha 2 receptor in post-mortem human brain frontal cortex membrane; format: cell membranes
[3] = Permeability of compound by PAMPA-BBB assay; format: ADME
[4] = Acute toxicity in albino mouse assessed as effect on body weight at 100 mg/kg, ip; format: organism-based; details: in vivo
[5] = Solubility of compound at pH 4.61; format: physicochemical; details: buffer
Method in brief: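 Solubility was measured at pH 1.13, 4.61 and 6.97, simulating gastric and intestinal fluids, and classed by European Pharmacopoeia terms.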

[6] = Microsomal stability in mouse liver microsomes assessed as parent compound remaining after 60 mins; format: ADME, Microsome; details: read-out: Stabilty
Method in brief: (§1)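 Human and mouse microsomes, incubation for 60 min, with percentage of parent compound remaining reported.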

[7] = Microsomal stability in human liver microsomes assessed as parent compound remaining after 60 mins; format: ADME, Microsome; details: read-out: Stabilty; method in brief: as §1
Cytochrome P450 2C19 = Cytochrome P450 2C19 (Homo sapiens, UniProt P33261); assay: Inhibition of CYP2C19 (unknown origin) at 10 uM; format: ADME
Method in brief: (§2)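 Recombinant human CYP1A2, CYP2C9, CYP2C19, CYP2D6 and CYP3A4 (7-BFC or DBF as probe) were tested with probe substances and fluorescent detection, with test compound at 10 μM.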

Cytochrome P450 2D6 = Cytochrome P450 2D6 (Homo sapiens, UniProt P10635); assay: Inhibition of CYP2D6 (unknown origin) at 10 uM; format: ADME; method in brief: as §2
Cytochrome P450 3A4 = Cytochrome P450 3A4 (Homo sapiens, UniProt P08684); assay: Inhibition of CYP3A4 (unknown origin) using as DBF as substrate at 10 uM; format: ADME; method in brief: as §2
[8] = Stability in mouse plasma assessed as compound remaining after 6 hrs; format: ADME, cell-free; details: read-out: Stabilty
hERG (KCNH2) = hERG (KCNH2) (Homo sapiens, UniProt Q12809); assay: Inhibition of human ERG at 10 uM
NCI-H460 = assay: Cytotoxicity against human NCI-H460 cells at 100 uM by real time IncuCyte proliferation assay; format: cell-based; details: nci-h460, 100 µM
Method in brief: (§3)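 Adherent lines (LN-229, Capan-1, HCT-116, NCI-H460) seeded at 500–1500 cells/well and treated after overnight attachment. Suspension lines (HL-60, K-562, Z-138, DND-41) seeded at 2500–5500 cells/well directly with compound. Highest concentration 100 μM; proliferation tracked by real-time IncuCyte imaging over 72 h at 37 °C.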

[9] = Cytotoxicity against human DND41 cells at 100 uM by real time IncuCyte proliferation assay; format: cell-based; details: dnd41, 100 µM; method in brief: as §3
HL-60 = assay: Cytotoxicity against human HL-60 cells at 100 uM by real time IncuCyte proliferation assay; format: cell-based; details: hl-60, 100 µM; method in brief: as §3
[10] = AUC (0 to infinity) in CD-1 mouse at 10 mg/kg, po measured after 24 hrs by HPLC/UV-VS analysis; format: ADME, organism-based; set-up: route oral, time 24 hrs, dose 10 mg/kg; details: in vivo
Method in brief: (§4)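 Male CD1 mice; plasma concentration of drug at 15 min to 24 h after a single oral 10 mg/kg dose, measured by HPLC with UV at 290 nm (calibration 0,025-5 μg/mL, peak area ratio). Non-compartmental analysis of mean concentration–time curves: AUC by trapezoidal rule, Cmax read directly from the mean curve.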

[11] = Tmax in CD-1 mouse at 10 mg/kg, po measured after 24 hrs by HPLC/UV-VS analysis; format: ADME, organism-based; details: in vivo
Method in brief: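 Male CD1 mice (40–50 g, n = 3–4 per group) received a single 10 mg/kg dose. Plasma was taken at 15, 30, 45 and 60 min and 2, 3, 4, 5, 8 and 24 h. Drug was measured by HPLC-UV at 290 nm against a calibration of 0,025-5 μg/mL. Non-compartmental analysis used the mean curve: t1/2β = ln2/β from least-squares terminal slope; Tmax read directly.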

[12] = Cmax in CD-1 mouse at 10 mg/kg, po measured after 24 hrs by HPLC/UV-VS analysis; format: ADME, organism-based; set-up: route oral, dose 10 mg/kg, time 24 hrs; details: in vivo; method in brief: as §4
Mus musculus [13] = assay: Neuroprotection in naive mouse assessed as reduction in hippocampal FADD protein level at 50 mg/kg, ip by Western blot analysis relative to control; format: functional; set-up: scale not given: the % may be the effect or the level left
Method in brief: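 Adult naive CD-1 mice received one i.p. dose (n = 7) or saline vehicle (2 ml/kg, n = 6) and were killed 1 h later. Hippocampal protein (40 µg) was run on 10% SDS-PAGE, blotted to nitrocellulose and probed with anti-FADD, then ECL. Band IOD densitometry was expressed as % of same-gel vehicle controls, averaged over 2–4 gels per sample.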

Mus musculus [14] = assay: Antialzheimer activity in 5xFAD transgenic Alzheimer disease mouse model assessed as decrease in iNOS expression at 1 mg/kg/day by Western blot analysis
Mus musculus [15] = assay: Antialzheimer activity in 5xFAD transgenic Alzheimer disease mouse model assessed as increase in SOD1 expression at 1 mg/kg/day by Western blot analysis
Mus musculus [16] = assay: Antialzheimer activity in 5xFAD transgenic Alzheimer disease mouse model assessed as decrease in heme oxygenase 1 expression at 1 mg/kg/day by Western blot analysis
[17] = Displacement of [3H]2-BFI from imidazoline I2 receptor low affinity site in Swiss mouse brain cerebral cortex membrane measured after 45 mins by liquid scintillation counting spectrometry
[18] = Displacement of [3H]2-BFI from imidazoline I2 receptor high affinity site in Swiss mouse brain cerebral cortex membrane measured after 45 mins by liquid scintillation counting spectrometry
[19] = Displacement of [3H]2-BFI from imidazoline I2 receptor in post-mortem human brain frontal cortex membrane one site model measured after 45 mins by liquid scintillation counting spectrometry
[20] = Displacement of [3H]2-BFI from imidazoline I2 receptor high affinity site in post-mortem human brain frontal cortex membrane two site model measured after 45 mins by liquid scintillation counting spectrometry

hERG (KCNH2), sequence (Q12809 whole entry): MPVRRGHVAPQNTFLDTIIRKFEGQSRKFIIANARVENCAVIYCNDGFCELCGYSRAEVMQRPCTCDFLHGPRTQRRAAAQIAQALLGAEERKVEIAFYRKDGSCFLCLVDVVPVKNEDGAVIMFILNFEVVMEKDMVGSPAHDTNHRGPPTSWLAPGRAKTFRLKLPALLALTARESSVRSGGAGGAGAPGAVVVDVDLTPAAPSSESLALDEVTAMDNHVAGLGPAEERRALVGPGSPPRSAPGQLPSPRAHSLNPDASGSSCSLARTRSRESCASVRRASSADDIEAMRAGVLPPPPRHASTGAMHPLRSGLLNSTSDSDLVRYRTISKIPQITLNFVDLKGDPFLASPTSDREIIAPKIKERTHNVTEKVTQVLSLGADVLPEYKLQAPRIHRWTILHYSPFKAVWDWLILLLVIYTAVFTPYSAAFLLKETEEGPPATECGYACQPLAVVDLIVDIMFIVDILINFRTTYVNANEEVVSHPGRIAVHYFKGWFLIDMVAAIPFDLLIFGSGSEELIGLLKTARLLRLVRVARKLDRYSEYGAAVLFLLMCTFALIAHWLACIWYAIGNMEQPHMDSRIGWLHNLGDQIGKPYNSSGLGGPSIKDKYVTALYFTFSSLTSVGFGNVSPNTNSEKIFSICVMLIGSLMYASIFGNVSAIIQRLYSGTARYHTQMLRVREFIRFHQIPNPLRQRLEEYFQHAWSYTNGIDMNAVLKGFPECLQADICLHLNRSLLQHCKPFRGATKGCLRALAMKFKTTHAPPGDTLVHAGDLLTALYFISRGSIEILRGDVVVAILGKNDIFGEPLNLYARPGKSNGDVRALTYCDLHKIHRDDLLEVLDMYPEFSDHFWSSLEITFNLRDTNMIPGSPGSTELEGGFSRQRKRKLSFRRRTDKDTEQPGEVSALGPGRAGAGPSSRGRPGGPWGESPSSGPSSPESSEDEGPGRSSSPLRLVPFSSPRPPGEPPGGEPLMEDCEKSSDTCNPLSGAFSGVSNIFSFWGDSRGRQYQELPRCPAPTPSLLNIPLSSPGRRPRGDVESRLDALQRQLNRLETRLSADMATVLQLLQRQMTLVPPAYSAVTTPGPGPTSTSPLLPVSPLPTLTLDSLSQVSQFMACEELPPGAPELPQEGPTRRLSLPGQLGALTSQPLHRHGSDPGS
Cytochrome P450 3A4, sequence (P08684 whole entry): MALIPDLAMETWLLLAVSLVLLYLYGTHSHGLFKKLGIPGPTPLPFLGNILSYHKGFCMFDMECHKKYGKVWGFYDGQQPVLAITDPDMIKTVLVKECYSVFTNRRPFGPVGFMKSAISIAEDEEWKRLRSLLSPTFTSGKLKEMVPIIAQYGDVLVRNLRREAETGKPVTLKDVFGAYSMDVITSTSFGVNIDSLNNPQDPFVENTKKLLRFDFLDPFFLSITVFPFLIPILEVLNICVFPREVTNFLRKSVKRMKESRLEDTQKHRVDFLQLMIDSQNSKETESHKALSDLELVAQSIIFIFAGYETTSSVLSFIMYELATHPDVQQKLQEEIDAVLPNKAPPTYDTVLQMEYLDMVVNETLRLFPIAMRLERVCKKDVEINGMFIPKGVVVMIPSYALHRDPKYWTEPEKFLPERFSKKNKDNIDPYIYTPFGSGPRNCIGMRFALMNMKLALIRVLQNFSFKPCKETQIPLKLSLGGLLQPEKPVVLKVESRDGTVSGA
Cytochrome P450 2D6, sequence (P10635 whole entry): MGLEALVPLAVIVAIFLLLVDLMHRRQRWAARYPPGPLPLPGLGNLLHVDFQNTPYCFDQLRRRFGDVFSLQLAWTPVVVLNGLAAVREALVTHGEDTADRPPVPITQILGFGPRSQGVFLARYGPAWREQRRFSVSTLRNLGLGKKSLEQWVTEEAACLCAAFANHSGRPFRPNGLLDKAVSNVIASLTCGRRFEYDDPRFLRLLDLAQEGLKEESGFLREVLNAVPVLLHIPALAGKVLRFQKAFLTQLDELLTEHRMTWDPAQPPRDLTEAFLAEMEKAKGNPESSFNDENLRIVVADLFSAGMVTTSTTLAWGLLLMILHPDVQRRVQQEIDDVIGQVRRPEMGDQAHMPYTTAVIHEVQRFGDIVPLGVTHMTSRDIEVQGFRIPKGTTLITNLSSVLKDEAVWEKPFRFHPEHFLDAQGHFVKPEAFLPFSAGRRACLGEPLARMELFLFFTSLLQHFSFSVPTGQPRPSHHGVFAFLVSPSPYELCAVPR
Cytochrome P450 2C19, sequence (P33261 whole entry): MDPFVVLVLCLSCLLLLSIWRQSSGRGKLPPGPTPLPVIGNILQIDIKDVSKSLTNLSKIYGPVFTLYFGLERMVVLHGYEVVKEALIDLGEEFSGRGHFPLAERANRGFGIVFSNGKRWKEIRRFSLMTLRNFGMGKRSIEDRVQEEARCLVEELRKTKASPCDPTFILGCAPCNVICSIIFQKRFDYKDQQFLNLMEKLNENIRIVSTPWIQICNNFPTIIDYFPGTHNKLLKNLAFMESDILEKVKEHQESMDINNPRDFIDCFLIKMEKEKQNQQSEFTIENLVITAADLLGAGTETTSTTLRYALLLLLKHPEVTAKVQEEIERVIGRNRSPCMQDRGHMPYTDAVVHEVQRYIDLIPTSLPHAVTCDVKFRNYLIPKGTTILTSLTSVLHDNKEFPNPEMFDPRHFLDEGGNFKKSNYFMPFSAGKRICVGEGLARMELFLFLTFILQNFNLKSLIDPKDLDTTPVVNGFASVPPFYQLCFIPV

Cl.c1ccc2oc(-c3ncc[nH]3)cc2c1
Ki [1]: 115 µM
Ki [2]: 250 µM
Selectivity Index (Homo sapiens): 3090
Papp [3]: 13.6 ×10⁻⁶ cm/s
Activity [4]: Non-Toxic
solubility [5]: Soluble
remaining at 1 h [6]: 36%
remaining at 1 h [7]: 58%
inhibition (INH) (Cytochrome P450 2C19): Not Active
inhibition (INH) (Cytochrome P450 2D6): Not Active
inhibition (INH) (Cytochrome P450 3A4): Not Active
remaining at 6 h [8]: 100%
inhibition at 10 µM (hERG (KCNH2)): 4%
Activity (NCI-H460): Non-Toxic
Activity [9]: Non-Toxic
Activity (HL-60): Non-Toxic
AUC(0-inf) [10]: 2600 ng·h/mL
Tmax [11]: 2 h
Cmax [12]: 600 ng/mL
Activity (Mus musculus [13]): 34%
Activity (Mus musculus [14]): Active
Activity (Mus musculus [15]): Active
Activity (Mus musculus [16]): Active
pKi [17]: 6
pKi [18]: 9.92
pKi [19]: 6.67
pKi [20]: 8.17
